{"source": "ChEMBL document CHEMBL4152287", "about": "“Synthesis and characterization of novel classes of PDE10A inhibitors - 1H-1,3-benzodiazoles and imidazo[1,2-a]pyrimidines” (Eur J Med Chem, 2018)", "key": {"[1]": {"molecular_target": "T1, Dual specificity calcium/calmodulin-dependent 3',5'-cyclic nucleotide phosphodiesterase 1C (Homo sapiens, UniProt Q14123)", "T1 sequence (Q14123 whole entry, the tested form may be a part)": "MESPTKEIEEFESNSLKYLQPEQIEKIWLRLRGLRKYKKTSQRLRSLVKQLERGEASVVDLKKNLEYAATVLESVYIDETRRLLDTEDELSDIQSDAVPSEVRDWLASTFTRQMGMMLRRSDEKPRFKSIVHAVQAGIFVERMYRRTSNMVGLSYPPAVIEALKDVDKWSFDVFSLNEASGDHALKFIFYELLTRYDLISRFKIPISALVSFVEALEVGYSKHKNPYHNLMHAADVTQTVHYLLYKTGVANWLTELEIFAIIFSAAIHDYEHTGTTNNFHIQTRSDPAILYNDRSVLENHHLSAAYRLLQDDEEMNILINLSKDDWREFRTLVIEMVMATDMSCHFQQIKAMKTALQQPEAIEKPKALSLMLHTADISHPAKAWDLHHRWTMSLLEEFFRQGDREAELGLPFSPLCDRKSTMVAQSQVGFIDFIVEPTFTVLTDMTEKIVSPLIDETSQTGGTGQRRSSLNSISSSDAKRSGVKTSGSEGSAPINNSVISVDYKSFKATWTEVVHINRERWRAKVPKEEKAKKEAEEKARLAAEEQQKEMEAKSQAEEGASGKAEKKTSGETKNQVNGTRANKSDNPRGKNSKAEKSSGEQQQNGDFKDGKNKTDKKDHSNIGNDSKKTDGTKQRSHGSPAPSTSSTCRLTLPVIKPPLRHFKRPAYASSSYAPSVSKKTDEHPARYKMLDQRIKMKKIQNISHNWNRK", "test": "Inhibition of recombinant human N-terminal GST-tagged PDE1C (2 to 634 residues) expressed in baculovirus infected Sf9 cells at 100 nM using iFl-cAMP/iFl-cGMP as substrate by mobility shift assay relative to control"}, "[2]": {"molecular_target": "T2, cGMP-dependent 3',5'-cyclic phosphodiesterase (Rattus norvegicus) (UniProt Q01062)", "T2 sequence (whole entry)": "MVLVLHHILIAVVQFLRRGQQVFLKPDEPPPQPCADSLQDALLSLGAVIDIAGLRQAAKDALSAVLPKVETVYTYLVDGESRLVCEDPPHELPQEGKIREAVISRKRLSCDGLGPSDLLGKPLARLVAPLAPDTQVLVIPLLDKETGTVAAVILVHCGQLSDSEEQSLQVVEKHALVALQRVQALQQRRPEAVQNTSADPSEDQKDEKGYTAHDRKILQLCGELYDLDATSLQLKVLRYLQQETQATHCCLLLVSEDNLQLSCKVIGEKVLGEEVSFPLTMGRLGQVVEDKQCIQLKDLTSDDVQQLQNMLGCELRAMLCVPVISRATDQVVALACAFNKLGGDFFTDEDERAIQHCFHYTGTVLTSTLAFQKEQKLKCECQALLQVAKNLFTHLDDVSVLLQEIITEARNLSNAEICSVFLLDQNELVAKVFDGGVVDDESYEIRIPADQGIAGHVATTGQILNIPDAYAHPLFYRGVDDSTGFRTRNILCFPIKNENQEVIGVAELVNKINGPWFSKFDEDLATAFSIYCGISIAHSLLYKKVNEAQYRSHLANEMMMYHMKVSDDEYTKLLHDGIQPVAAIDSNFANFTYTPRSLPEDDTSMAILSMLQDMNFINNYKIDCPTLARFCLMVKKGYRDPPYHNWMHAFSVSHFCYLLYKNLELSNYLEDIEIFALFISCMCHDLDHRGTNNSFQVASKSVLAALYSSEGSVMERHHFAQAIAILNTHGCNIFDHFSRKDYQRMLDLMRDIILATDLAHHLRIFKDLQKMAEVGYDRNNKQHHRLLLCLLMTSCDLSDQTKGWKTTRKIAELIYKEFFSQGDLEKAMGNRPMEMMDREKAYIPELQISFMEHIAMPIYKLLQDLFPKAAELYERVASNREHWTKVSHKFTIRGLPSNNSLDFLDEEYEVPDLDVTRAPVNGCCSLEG", "test": "Inhibition of rat PDE2A expressed in baculovirus infected Sf9 cells at 100 nM using iFl-cAMP/iFl-cGMP as substrate by mobility shift assay relative to control"}, "[3]": {"molecular_target": "cGMP-inhibited 3',5'-cyclic phosphodiesterase 3B (Homo sapiens) (UniProt Q13370)", "sequence (Q13370 whole entry, looked up)": "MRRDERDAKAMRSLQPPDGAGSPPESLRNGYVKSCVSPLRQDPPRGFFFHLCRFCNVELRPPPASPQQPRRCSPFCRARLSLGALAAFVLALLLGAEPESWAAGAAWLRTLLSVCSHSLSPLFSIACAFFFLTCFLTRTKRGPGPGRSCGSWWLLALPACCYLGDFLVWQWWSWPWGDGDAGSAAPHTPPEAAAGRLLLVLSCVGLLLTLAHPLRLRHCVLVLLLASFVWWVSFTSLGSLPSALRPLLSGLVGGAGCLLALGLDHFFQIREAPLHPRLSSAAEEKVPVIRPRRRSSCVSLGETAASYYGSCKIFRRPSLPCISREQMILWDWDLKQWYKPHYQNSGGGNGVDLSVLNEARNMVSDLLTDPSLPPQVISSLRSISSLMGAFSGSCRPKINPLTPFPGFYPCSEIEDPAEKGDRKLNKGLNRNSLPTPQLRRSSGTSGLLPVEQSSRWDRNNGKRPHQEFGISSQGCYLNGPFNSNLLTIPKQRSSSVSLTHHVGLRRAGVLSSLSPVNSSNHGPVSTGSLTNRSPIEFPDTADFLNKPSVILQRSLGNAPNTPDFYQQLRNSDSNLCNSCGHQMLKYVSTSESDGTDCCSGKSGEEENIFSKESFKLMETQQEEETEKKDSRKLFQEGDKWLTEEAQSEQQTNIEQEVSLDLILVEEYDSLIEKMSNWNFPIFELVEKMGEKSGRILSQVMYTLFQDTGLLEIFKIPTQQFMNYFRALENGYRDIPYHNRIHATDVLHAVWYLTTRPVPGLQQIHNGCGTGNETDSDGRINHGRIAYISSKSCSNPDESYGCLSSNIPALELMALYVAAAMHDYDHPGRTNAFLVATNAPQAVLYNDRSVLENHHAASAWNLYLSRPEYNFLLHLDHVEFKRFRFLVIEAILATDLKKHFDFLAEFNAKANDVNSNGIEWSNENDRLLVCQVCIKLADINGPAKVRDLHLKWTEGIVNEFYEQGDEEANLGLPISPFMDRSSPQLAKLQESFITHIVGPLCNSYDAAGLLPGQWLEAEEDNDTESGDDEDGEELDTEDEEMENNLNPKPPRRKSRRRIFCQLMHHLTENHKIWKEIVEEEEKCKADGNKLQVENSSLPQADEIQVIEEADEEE", "test": "Inhibition of recombinant human N-terminal GST-tagged PDE3B (592 to end residues) expressed in baculovirus infected Sf9 cells at 100 nM using iFl-cAMP/iFl-cGMP as substrate by mobility shift assay relative to control"}, "[4]": {"molecular_target": "3',5'-cyclic-AMP phosphodiesterase 4B (Homo sapiens) (UniProt Q07343)", "test": "Inhibition of recombinant full length human N-terminal GST-tagged PDE4B1 expressed in baculovirus infected Sf9 cells at 100 nM using iFl-cAMP/iFl-cGMP as substrate by mobility shift assay relative to control"}, "[5]": {"molecular_target": "cGMP-specific 3',5'-cyclic phosphodiesterase (Homo sapiens) (UniProt O76074)", "test": "Inhibition of PDE5A1 (unknown origin) at 100 nM using iFl-cAMP/iFl-cGMP as substrate by mobility shift assay relative to control"}, "[6]": {"molecular_target": "Cone cGMP-specific 3',5'-cyclic phosphodiesterase subunit alpha' (Homo sapiens) (UniProt P51160)", "sequence (P51160 whole entry)": "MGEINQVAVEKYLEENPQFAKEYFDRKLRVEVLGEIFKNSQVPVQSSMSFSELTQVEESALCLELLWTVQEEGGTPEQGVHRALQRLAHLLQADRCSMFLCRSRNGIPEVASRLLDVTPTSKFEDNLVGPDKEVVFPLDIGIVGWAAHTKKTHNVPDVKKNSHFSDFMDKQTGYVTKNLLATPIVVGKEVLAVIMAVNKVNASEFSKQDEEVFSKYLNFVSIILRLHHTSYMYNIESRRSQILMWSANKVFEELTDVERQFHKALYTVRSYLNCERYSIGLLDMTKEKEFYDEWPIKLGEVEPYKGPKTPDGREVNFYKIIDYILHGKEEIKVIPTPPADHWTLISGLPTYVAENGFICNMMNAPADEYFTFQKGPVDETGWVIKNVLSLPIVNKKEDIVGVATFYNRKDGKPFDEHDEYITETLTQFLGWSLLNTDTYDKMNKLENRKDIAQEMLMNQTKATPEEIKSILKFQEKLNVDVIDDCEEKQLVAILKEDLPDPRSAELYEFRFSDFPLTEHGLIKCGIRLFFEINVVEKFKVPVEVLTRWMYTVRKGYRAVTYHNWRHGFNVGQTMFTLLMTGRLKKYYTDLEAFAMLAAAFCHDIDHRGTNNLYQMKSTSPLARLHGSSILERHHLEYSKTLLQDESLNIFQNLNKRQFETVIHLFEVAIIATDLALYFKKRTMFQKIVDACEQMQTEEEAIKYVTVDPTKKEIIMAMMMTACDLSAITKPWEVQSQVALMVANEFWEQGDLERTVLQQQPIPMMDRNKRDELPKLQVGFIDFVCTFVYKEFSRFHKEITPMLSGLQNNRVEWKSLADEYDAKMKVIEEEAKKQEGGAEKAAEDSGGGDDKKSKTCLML", "test": "Inhibition of PDE6C (unknown origin) at 100 nM using iFl-cAMP/iFl-cGMP as substrate by mobility shift assay relative to control"}, "[7]": {"molecular_target": "High affinity 3',5'-cyclic-AMP phosphodiesterase 7A (Homo sapiens) (UniProt Q13946)", "sequence (Q13946 whole entry)": "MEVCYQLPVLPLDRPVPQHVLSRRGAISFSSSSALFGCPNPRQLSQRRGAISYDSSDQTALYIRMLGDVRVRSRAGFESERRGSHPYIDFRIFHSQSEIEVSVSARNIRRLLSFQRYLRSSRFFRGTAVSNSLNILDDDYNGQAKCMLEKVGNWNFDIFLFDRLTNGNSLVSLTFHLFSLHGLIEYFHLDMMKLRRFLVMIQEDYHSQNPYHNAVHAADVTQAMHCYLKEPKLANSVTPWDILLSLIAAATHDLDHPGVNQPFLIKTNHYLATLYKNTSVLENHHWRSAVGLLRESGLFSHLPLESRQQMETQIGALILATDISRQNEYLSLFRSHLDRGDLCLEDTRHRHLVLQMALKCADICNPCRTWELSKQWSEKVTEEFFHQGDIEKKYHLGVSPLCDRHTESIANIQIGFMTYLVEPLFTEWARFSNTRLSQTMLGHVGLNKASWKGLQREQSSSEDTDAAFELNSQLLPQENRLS", "test": "Inhibition of PDE7A (unknown origin) at 100 nM using iFl-cAMP/iFl-cGMP as substrate by mobility shift assay relative to control"}, "[8]": {"molecular_target": "High affinity cAMP-specific and IBMX-insensitive 3',5'-cyclic phosphodiesterase 8A (Homo sapiens) (UniProt O60658)", "test": "Inhibition of recombinant full length human N-terminal GST-tagged PDE8A1 expressed in baculovirus infected Sf9 cells at 100 nM using iFl-cAMP/iFl-cGMP as substrate by mobility shift assay relative to control"}, "[9]": {"molecular_target": "T3, High affinity cGMP-specific 3',5'-cyclic phosphodiesterase 9A (Homo sapiens, UniProt O76083)", "T3 sequence (O76083 whole entry)": "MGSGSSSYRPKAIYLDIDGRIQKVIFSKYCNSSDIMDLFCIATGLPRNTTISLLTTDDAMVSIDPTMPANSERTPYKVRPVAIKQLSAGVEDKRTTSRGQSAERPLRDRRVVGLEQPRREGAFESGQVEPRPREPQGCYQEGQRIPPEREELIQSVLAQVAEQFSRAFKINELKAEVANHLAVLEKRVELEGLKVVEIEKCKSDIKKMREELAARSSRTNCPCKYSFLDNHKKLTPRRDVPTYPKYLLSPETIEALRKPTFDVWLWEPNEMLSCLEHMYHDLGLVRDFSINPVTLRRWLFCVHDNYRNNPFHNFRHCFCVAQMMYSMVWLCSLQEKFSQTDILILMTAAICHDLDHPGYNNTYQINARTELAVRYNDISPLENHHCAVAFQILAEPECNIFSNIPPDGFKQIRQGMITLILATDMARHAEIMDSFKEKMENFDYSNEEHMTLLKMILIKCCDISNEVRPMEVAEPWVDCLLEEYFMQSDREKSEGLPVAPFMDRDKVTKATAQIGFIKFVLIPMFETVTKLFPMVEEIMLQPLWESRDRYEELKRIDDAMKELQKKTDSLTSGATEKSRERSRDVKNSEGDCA", "test": "Inhibition of recombinant full length human N-terminal GST-tagged PDE9A2 expressed in baculovirus infected Sf9 cells at 100 nM using iFl-cAMP/iFl-cGMP as substrate by mobility shift assay relative to control"}, "[10]": {"molecular_target": "T4, cAMP and cAMP-inhibited cGMP 3',5'-cyclic phosphodiesterase 10A (Homo sapiens, UniProt Q9Y233)", "T4 sequence (Q9Y233 whole entry, the tested form may be a part)": "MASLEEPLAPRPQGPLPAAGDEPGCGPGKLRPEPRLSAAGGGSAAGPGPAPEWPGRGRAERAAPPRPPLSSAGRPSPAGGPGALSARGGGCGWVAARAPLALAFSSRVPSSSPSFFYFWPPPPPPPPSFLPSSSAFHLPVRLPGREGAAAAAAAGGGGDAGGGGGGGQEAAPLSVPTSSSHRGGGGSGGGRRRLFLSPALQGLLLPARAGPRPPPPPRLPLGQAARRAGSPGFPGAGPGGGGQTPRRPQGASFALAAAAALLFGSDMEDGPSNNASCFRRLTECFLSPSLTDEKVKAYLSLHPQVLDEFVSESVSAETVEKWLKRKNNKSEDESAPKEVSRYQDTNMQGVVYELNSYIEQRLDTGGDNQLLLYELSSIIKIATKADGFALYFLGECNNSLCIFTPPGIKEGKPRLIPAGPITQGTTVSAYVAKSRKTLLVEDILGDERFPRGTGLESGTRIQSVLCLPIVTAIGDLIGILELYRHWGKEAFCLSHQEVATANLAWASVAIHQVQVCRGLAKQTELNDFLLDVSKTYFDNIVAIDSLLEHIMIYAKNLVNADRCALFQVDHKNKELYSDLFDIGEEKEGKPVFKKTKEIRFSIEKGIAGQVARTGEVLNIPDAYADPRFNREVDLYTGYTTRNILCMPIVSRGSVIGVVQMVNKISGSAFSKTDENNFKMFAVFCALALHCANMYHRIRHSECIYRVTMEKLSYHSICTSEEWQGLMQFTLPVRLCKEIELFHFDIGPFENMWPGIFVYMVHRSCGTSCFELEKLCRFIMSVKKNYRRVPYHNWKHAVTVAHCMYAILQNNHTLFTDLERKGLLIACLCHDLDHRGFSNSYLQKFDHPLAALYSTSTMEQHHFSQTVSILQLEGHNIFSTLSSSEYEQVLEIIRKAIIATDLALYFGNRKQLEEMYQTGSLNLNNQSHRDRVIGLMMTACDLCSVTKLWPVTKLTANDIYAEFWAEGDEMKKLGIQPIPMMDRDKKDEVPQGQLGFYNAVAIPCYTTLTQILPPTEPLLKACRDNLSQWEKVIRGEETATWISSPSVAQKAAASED", "test": "Inhibition of recombinant human N-terminal GST-tagged PDE10A1 ( 2 to 789 residues) expressed in baculovirus infected Sf9 cells at 100 nM using iFl-cAMP/iFl-cGMP as substrate by mobility shift assay relative to control"}, "[11]": {"molecular_target": "Dual 3',5'-cyclic-AMP and -GMP phosphodiesterase 11A (Mus musculus) (UniProt P0C1Q2)", "test": "Inhibition of recombinant mouse N-terminal GST-tagged PDE11A (2 to 933 residues) expressed in baculovirus infected Sf9 cells at 100 nM using iFl-cAMP/iFl-cGMP as substrate by mobility shift assay relative to control"}, "[12]": {"test": "Intrinsic clearance in rat liver microsomes in presence of NADP/G6P/G6P dehydrogenase/MgCl2 by LC/MS analysis", "type": "ADME, microsome", "conditions": "read-out: CLH", "summary_of_the_method": "(§1)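 Phase-1 liver microsomal stability assay for the named species, with intrinsic clearance reported in µl x min^-1 x mg^-1.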"}, "[13]": {"test": "Intrinsic clearance in human liver microsomes in presence of NADP/G6P/G6P dehydrogenase/MgCl2 by LC/MS analysis", "type": "ADME, microsome", "conditions": "read-out: CLH", "summary_of_the_method": "as §1"}, "[14]": {"test": "Intrinsic clearance in mouse liver microsomes in presence of NADP/G6P/G6P dehydrogenase/MgCl2/metabolic phase 2 co-factor by LC/MS analysis", "type": "ADME, microsome", "conditions": "read-out: CLH", "summary_of_the_method": "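Mouse liver microsomes incubated with both phase 1 and phase 2 co-factors, with intrinsic clearance expressed in µl x min^-1 x mg^-1.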"}, "[15]": {"test": "Intrinsic clearance in dog liver microsomes in presence of NADP/G6P/G6P dehydrogenase/MgCl2 by LC/MS analysis", "type": "ADME, Canis lupus familiaris, microsome", "conditions": "read-out: CLH", "summary_of_the_method": "as §1"}, "[16]": {"molecular_target": "T4, cAMP and cAMP-inhibited cGMP 3',5'-cyclic phosphodiesterase 10A", "test": "Inhibition of PDE10 (unknown origin)"}, "[17]": {"test": "Intrinsic clearance in rat liver microsomes", "type": "ADME, microsome"}, "[18]": {"molecular_target": "T4, cAMP and cAMP-inhibited cGMP 3',5'-cyclic phosphodiesterase 10A", "test": "Inhibition of Ca2+/calmodulin-induced recombinant human full length N-terminal GST-tagged PDE10A1 expressed in baculovirus infected Sf9 cells using cAMP as substrate pretreated for 10 mins followed by substrate addition and measured after 40 mins by kinase-Glo luminescence assay", "conditions": "read-out: IC50"}, "[19]": {"molecular_target": "T3, High affinity cGMP-specific 3',5'-cyclic phosphodiesterase 9A", "test": "Inhibition of Ca2+/calmodulin-induced recombinant human full length N-terminal GST-tagged PDE9A2 expressed in baculovirus infected Sf9 cells using cGMP as substrate pretreated for 10 mins followed by substrate addition and measured after 60 mins by kinase-Glo luminescence assay", "summary_of_the_method": "(§2)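 Selectivity screen run as a PDE-Glo enzymatic-activity luminescence assay, with IC50 values determined against each counter-screen PDE isoform.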"}, "[20]": {"molecular_target": "T1, Dual specificity calcium/calmodulin-dependent 3',5'-cyclic nucleotide phosphodiesterase 1C", "test": "Inhibition of Ca2+/calmodulin-induced full-length recombinant human N-terminal GST-tagged PDE1C expressed in baculovirus infected Sf9 insect cells using cAMP as substrate pretreated for 10 mins followed by substrate addition and measured after 30 mins by kinase-Glo luminescence assay", "summary_of_the_method": "as §2"}}}
{"smiles": "Cc1ncc(C)n2nc(-c3ccc4nc(-c5ccccc5)[nH]c4c3)nc12", "values": [{"measurement": "inhibition", "setting": "[1]", "value": 16, "unit": "%"}, {"measurement": "inhibition", "setting": "[2]", "value": 8, "unit": "%"}, {"measurement": "inhibition", "setting": "[3]", "value": -3, "unit": "%"}, {"measurement": "inhibition", "setting": "[4]", "value": 3, "unit": "%"}, {"measurement": "inhibition", "setting": "[5]", "value": 6, "unit": "%"}, {"measurement": "inhibition", "setting": "[6]", "value": -3, "unit": "%"}, {"measurement": "inhibition", "setting": "[7]", "value": 8, "unit": "%"}, {"measurement": "inhibition", "setting": "[8]", "value": -4, "unit": "%"}, {"measurement": "inhibition", "setting": "[9]", "value": -7, "unit": "%"}, {"measurement": "inhibition", "setting": "[10]", "value": 99, "unit": "%"}, {"measurement": "inhibition", "setting": "[11]", "value": 8, "unit": "%"}]}
{"smiles": "Cc1ncc(C)n2nc(-c3ccn4cc(-c5ccccc5)nc4c3)nc12", "values": [{"measurement": "microsomal CLint", "setting": "[12]", "value": 68.9, "unit": "µL/min/mg"}, {"measurement": "microsomal CLint", "setting": "[13]", "value": 11.6, "unit": "µL/min/mg"}, {"measurement": "microsomal CLint", "setting": "[14]", "value": 28.9, "unit": "µL/min/mg"}, {"measurement": "microsomal CLint", "setting": "[15]", "value": 16.3, "unit": "µL/min/mg"}, {"measurement": "IC50", "setting": "[16]", "value": 37, "unit": "nM"}, {"measurement": "CLH", "setting": "[17]", "value": 68.8, "unit": "µL/min/mg"}]}
{"smiles": "Cc1ncc(C)n2nc(-c3ccn4cc(-c5ccccc5)nc4n3)nc12", "values": [{"measurement": "IC50", "setting": "[18]", "value": 35, "unit": "nM"}, {"measurement": "microsomal CLint", "setting": "[12]", "value": 5.6, "unit": "µL/min/mg"}, {"measurement": "microsomal CLint", "setting": "[13]", "value": 1.8, "unit": "µL/min/mg"}, {"measurement": "microsomal CLint", "setting": "[14]", "value": 0.6, "unit": "µL/min/mg"}, {"measurement": "microsomal CLint", "setting": "[15]", "value": 7.4, "unit": "µL/min/mg"}, {"measurement": "IC50", "setting": "[19]", "value": "> 10", "unit": "µM"}, {"measurement": "IC50", "setting": "[20]", "value": "> 10", "unit": "µM"}, {"measurement": "inhibition", "setting": "[1]", "value": 5, "unit": "%"}, {"measurement": "inhibition", "setting": "[2]", "value": 9, "unit": "%"}, {"measurement": "inhibition", "setting": "[3]", "value": 7, "unit": "%"}, {"measurement": "inhibition", "setting": "[4]", "value": 4, "unit": "%"}, {"measurement": "inhibition", "setting": "[5]", "value": 6, "unit": "%"}, {"measurement": "inhibition", "setting": "[6]", "value": 18, "unit": "%"}, {"measurement": "inhibition", "setting": "[7]", "value": 26, "unit": "%"}, {"measurement": "inhibition", "setting": "[8]", "value": -1, "unit": "%"}, {"measurement": "inhibition", "setting": "[9]", "value": -3, "unit": "%"}, {"measurement": "inhibition", "setting": "[10]", "value": 98, "unit": "%"}, {"measurement": "inhibition", "setting": "[11]", "value": 9, "unit": "%"}]}
